In assay [1] the target is T1, High mobility group protein B1 (Mus musculus) (UniProt P63158).
T1 sequence (whole entry): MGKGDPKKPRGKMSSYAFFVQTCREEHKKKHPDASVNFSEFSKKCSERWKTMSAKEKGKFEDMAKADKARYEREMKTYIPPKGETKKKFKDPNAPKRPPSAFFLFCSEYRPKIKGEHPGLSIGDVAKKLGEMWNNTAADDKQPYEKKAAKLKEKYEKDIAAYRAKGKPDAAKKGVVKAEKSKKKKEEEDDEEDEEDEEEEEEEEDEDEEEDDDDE
Description: Inhibition of HMGB1 in mouse RAW264.7 cells assessed as LPS-induced TNFalpha release treated for 2 hrs prior to LPS-challenge measured after 16 hrs by ELISA. The class given is cell-based. The method, boiled down: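 RAW 264.7 murine macrophage-like cells grown in RPMI 1640 with 10% heat-inactivated FBS and 2 mM glutamine, 5% CO2. Compounds or HMGB1 neutralizing antibody added 2 h before LPS (0.01 ng/mL), then 16 h stimulation; TNF-α in supernatant measured by ELISA. Each compound run at least twice in triplicate; ED50 given with 95% confidence interval.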
In general terms: In an ELISA, binding on a coated surface is turned into a signal by an enzyme label.

Assay [2] concerns Mus musculus. Nature of the assay: Cardioprotective activity against DOX-induced chronic heart failure DCM ip dosed C57BL/6J mouse model assessed as improvement of LV diastolic anterior wall administered qd from day 70 post DOX challenge measured after 35 days. The class given is functional, organism-based.
In assay [3] the test system is Mus musculus. Description: Cardioprotective activity against DOX-induced acute heart failure DCM in ip dosed C57BL/6J mouse model assessed as increase in survival rate administered qd from day 10 post DOX-challenge measured after 50 days by echocardiography. The class given is functional, organism-based.
Assay [4] deals with Mus musculus. Nature of the assay: Cardioprotective activity against DOX-induced acute heart failure DCM in ip dosed C57BL/6J mouse model assessed as increase in fractional shortening administered qd from day 10 post DOX-challenge measured after 50 days by echocardiography. The class given is functional, organism-based.
Assay [5] deals with Mus musculus. Description: Cardioprotective activity against DOX-induced chronic heart failure DCM ip dosed C57BL/6J mouse model assessed as increase in survival rate administered qd from day 70 post DOX challenge measured after 35 days. The class given is functional, organism-based. The method, boiled down:
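Chronic DOX model: ip DOX at 3.5 mg/kg weekly for 8 weeks, then once-daily treatment with the indicated agent beginning two weeks after the last DOX dose. Survival followed by Kaplan-Meier curves and compared with a log rank test, n = 20/group.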

Assay [6] has as its system Mus musculus. Description: Cardioprotective activity against DOX-induced acute heart failure DCM in ip dosed C57BL/6J mouse model assessed as improvement in the maximum ascending rate of the LV pressure administered qd from day 10 post DOX-challenge measured after 50 days by echocardiography. It counts as functional, organism-based.
Assay [7] deals with Mus musculus. Description: Cardioprotective activity against DOX-induced acute heart failure DCM in ip dosed C57BL/6J mouse model assessed as improvement in the maximum descending rate of the LV pressure administered qd from day 10 post DOX-challenge measured after 50 days by echocardiography. It counts as functional, organism-based.
Assay [8] deals with Mus musculus. Description: Cardioprotective activity against DOX-induced chronic heart failure DCM ip dosed C57BL/6J mouse model assessed as improvement of diastolic interventricular septum administered qd from day 70 post DOX challenge measured after 35 days. The class given is functional, organism-based.
Assay [9] has as its system Mus musculus. Nature of the assay: Cardioprotective activity against DOX-induced chronic heart failure DCM ip dosed C57BL/6J mouse model assessed as improvement of fractional shortening administered qd from day 70 post DOX challenge measured after 35 days. It counts as functional, organism-based.
Assay [10] relates to Mus musculus. Nature of the assay: Cardioprotective activity against DOX-induced acute heart failure DCM in ip dosed C57BL/6J mouse model assessed as increase in ejection fraction administered qd from day 10 post DOX-challenge measured after 50 days by echocardiography. The class given is functional, organism-based.
For assay [11], the system named is Mus musculus. Nature of the assay: Cardioprotective activity against DOX-induced chronic heart failure DCM ip dosed C57BL/6J mouse model assessed as improvement of systolic interventricular septum administered qd from day 70 post DOX challenge measured after 35 days. It counts as functional, organism-based.
Assay [12] deals with Mus musculus. Description: Cardioprotective activity against DOX-induced chronic heart failure DCM ip dosed C57BL/6J mouse model assessed as improvement of ejection fraction administered qd from day 70 post DOX challenge measured after 35 days. The class given is functional, organism-based.
In assay [13] the target is T2, High mobility group protein B1 (Homo sapiens, UniProt P09429).
T2 sequence (P09429 whole entry): T1 sequence (whole entry) with D189E, E202D
Nature of the assay: Binding affinity to HMGB1 (unknown origin).

Positions count from the first letter of the chain named. The source made the active and inactive calls. The rule behind the calls is not given here.

For the compound `CCCNC[C@@]1(C)CC[C@]2(C)CC[C@]3(C)C(=CC(=O)[C@@H]4[C@@]5(C)CC[C@H](O[C@H]6O[C@H](C(=O)O)[C@@H](O)[C@H](O)[C@H]6O[C@@H]6O[C@H](C(=O)O)[C@@H](O)[C@H](O)[C@H]6O)C(C)(C)[C@@H]5CC[C@]43C)[C@@H]2C1`, the ED50 in [1] was 226 µM.
As to `CC1(C)[C@@H](O[C@H]2O[C@H](C(=O)O)[C@@H](O)[C@H](O)[C@H]2O[C@@H]2O[C@H](C(=O)O)[C@@H](O)[C@H](O)[C@H]2O)CC[C@]2(C)[C@H]3C(=O)C=C4[C@@H]5C[C@@](C)(CN[C@@H](CC(=O)O)C(=O)O)CC[C@]5(C)CC[C@@]4(C)[C@]3(C)CC[C@@H]12`, the result in the assay on Mus musculus [2], with Mus musculus [5], with Mus musculus [8], in the assay on Mus musculus [9], in the assay with Mus musculus [11] and in the assay on Mus musculus [12] was inactive. The outcome with Mus musculus [3], in the assay on Mus musculus [4], with Mus musculus [6], with Mus musculus [7] and in the assay with Mus musculus [10] was Active. Moreover, in [1], the ED50 is 144 µM.
`CC1(C)[C@@H](O[C@H]2O[C@H](C(=O)O)[C@@H](O)[C@H](O)[C@H]2O[C@@H]2O[C@H](C(=O)O)[C@@H](O)[C@H](O)[C@H]2O)CC[C@]2(C)[C@H]3C(=O)C=C4[C@@H]5C[C@@](C)(CN[C@@H](CO)C(=O)O)CC[C@]5(C)CC[C@@]4(C)[C@]3(C)CC[C@@H]12`: the outcome in the assay on Mus musculus [3], in the assay on Mus musculus [4], in the assay with Mus musculus [6], in the assay on Mus musculus [7] and with Mus musculus [10] was Active. Further, the ED50 in assay [1] worked out at 161 µM.
As to `CC1(C)[C@@H](O[C@H]2O[C@H](C(=O)O)[C@@H](O)[C@H](O)[C@H]2O[C@@H]2O[C@H](C(=O)O)[C@@H](O)[C@H](O)[C@H]2O)CC[C@]2(C)[C@H]3C(=O)C=C4[C@@H]5C[C@@](C)(CN[C@@H](CCC(=O)O)C(=O)O)CC[C@]5(C)CC[C@@]4(C)[C@]3(C)CC[C@@H]12`, the result in the assay with Mus musculus [2], in the assay on Mus musculus [3], with Mus musculus [4], in the assay with Mus musculus [5], with Mus musculus [6] and with Mus musculus [7] was Active. Further, the outcome in the assay on Mus musculus [8], in the assay on Mus musculus [9], with Mus musculus [10], in the assay with Mus musculus [11] and in the assay on Mus musculus [12] was Active. Also, in assay [1], the ED50 is 141 µM.
For the compound `CC1(C)[C@@H](O[C@H]2O[C@H](C(=O)O)[C@@H](O)[C@H](O)[C@H]2O[C@@H]2O[C@H](C(=O)O)[C@@H](O)[C@H](O)[C@H]2O)CC[C@]2(C)[C@H]3C(=O)C=C4[C@@H]5C[C@@](C)(CN[C@@H](Cc6ccc(O)cc6)C(=O)O)CC[C@]5(C)CC[C@@]4(C)[C@]3(C)CC[C@@H]12`, the inhibition result in assay [1] is “inactive”.
For the compound `CC1(C)[C@@H](O[C@H]2O[C@H](C(=O)O)[C@@H](O)[C@H](O)[C@H]2O[C@@H]2O[C@H](C(=O)O)[C@@H](O)[C@H](O)[C@H]2O)CC[C@]2(C)[C@H]3C(=O)C=C4[C@@H]5C[C@@](C)(CNC6CCCCC6)CC[C@]5(C)CC[C@@]4(C)[C@]3(C)CC[C@@H]12`, in assay [1], the ED50 worked out at 193 µM.
As for `CC1(C)[C@@H](O[C@H]2O[C@H](C(=O)O)[C@@H](O)[C@H](O)[C@H]2O[C@@H]2O[C@H](C(=O)O)[C@@H](O)[C@H](O)[C@H]2O)CC[C@]2(C)[C@H]3C(=O)C=C4[C@@H]5C[C@@](C)(CN[C@@H](Cc6c[nH]c7ccccc67)C(=O)O)CC[C@]5(C)CC[C@@]4(C)[C@]3(C)CC[C@@H]12`, the outcome with Mus musculus [3], with Mus musculus [4], in the assay with Mus musculus [6], with Mus musculus [7] and with Mus musculus [10] was Active. Further, in assay [1], the ED50 was 144 µM.
Take `C[C@H](NC[C@@]1(C)CC[C@]2(C)CC[C@]3(C)C(=CC(=O)[C@@H]4[C@@]5(C)CC[C@H](O[C@H]6O[C@H](C(=O)O)[C@@H](O)[C@H](O)[C@H]6O[C@@H]6O[C@H](C(=O)O)[C@@H](O)[C@H](O)[C@H]6O)C(C)(C)[C@@H]5CC[C@]43C)[C@@H]2C1)C(=O)O`: the outcome in the assay with Mus musculus [3] and in the assay with Mus musculus [10] was inactive. The outcome in the assay on Mus musculus [6] and in the assay with Mus musculus [7] was Active. In addition, the ED50 in [1] was determined as 337 µM.
`CC1(C)[C@@H](O[C@H]2O[C@H](C(=O)O)[C@@H](O)[C@H](O)[C@H]2O[C@@H]2O[C@H](C(=O)O)[C@@H](O)[C@H](O)[C@H]2O)CC[C@]2(C)[C@H]3C(=O)C=C4[C@@H]5C[C@@](C)(CN[C@@H](Cc6ccccc6)C(=O)O)CC[C@]5(C)CC[C@@]4(C)[C@]3(C)CC[C@@H]12`: the inhibition entry in assay [1] is “inactive”.
The term Kd denotes the free concentration of one partner at which half of the binding sites on the other are occupied at equilibrium, for simple one-to-one binding. For `CC1(C)[C@@H](O[C@H]2O[C@H](C(=O)O)[C@@H](O)[C@H](O)[C@H]2O[C@@H]2O[C@H](C(=O)O)[C@@H](O)[C@H](O)[C@H]2O)CC[C@]2(C)[C@H]3C(=O)C=C4[C@@H]5C[C@@](C)(C(=O)O)CC[C@]5(C)CC[C@@]4(C)[C@]3(C)CC[C@@H]12` [GLYCYRRHIZIN], in assay [1], the ED50 turned out to be 70 µM. For the same compound, the Kd in [13] came to 150 µM.
As to `CC1(C)[C@@H](O[C@H]2O[C@H](C(=O)O)[C@@H](O)[C@H](O)[C@H]2O[C@@H]2O[C@H](C(=O)O)[C@@H](O)[C@H](O)[C@H]2O)CC[C@]2(C)[C@H]3C(=O)C=C4[C@@H]5C[C@@](C)(CNCC(=O)O)CC[C@]5(C)CC[C@@]4(C)[C@]3(C)CC[C@@H]12`, the outcome with Mus musculus [3], in the assay with Mus musculus [4], with Mus musculus [6], with Mus musculus [7] and with Mus musculus [10] was inactive. Further, the inhibition entry in assay [1] was “inactive”.
